An excerpt weighted towards active compounds, which were near 4.6% of everything screened.
Mdm2 ligase inh: blocks human Mdm2 ubiquitin ligase activity. Q00987. cell-based MDM2 ubiquitination luciferase reporter, 2 h; 0 = plate control, 100 = twice control, blank-subtracted. signal enhancement, % at 5 µM. actives 0.11% (n = 210,000);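 active means signal enhancement of 30% or more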;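 further: luminescence tracks abundance of the self-degrading MDM2-luciferase fusion protein; higher signal means inhibition of MDM2 E3 ligase activity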
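Material: stable MDM2–luciferase fusion reporter cells / Quantity: 2000 cells/well / Dosing: single 5 µM compound dose, 0.2% final DMSO / Buffer or medium: DMEM / Schedule: 4 h cell settling then 2 h compound exposure, 37 °C / Detection: luminescence with SteadyLite reagent, 15 min at room temperature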
Wee1 degr inh: blocks degradation of human Wee1 kinase | reporter increase, % at 5 µM | P30291 | HeLa Luc-Wee1K328M stability, luciferase luminescence; 100% = proteasome inhibitor MG132 effect | actives 1.2% (n = 220,000) | AID 1321;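 active means activation above the mean of all tested compounds plus 3 SD, set per screening run, cut at about 8.8% in these data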;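 further: cells exposed to compound for 20 h before luminescence read; 0% = DMSO alone and 100% = MG132 at 30 µM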
APP 5'UTR act: APP 5'UTR luciferase reporter activation; SH-SY5Y APP 5'UTR luciferase reporter, luminescence; zero percent = DMSO vehicle wells; activation, % at 2 µM; actives 1% (n = 190,000);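 active means activation above a set limit, based on mean plus 3 SD of controls, cut at about 140% in these data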
p97 ATPase inh: inhibitors of human p97 ATPase; P55072; inhibition, % at 8 µM; AID 1481; recombinant p97 ATPase, Kinase-Glo ATP luminescence, 3 h; actives 0.42% (n = 220,000); in the data active means inhibition above about 15%;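 further: 0% = DMSO vehicle and 100% = wells lacking enzyme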
Target sequence (P55072 whole entry, looked up): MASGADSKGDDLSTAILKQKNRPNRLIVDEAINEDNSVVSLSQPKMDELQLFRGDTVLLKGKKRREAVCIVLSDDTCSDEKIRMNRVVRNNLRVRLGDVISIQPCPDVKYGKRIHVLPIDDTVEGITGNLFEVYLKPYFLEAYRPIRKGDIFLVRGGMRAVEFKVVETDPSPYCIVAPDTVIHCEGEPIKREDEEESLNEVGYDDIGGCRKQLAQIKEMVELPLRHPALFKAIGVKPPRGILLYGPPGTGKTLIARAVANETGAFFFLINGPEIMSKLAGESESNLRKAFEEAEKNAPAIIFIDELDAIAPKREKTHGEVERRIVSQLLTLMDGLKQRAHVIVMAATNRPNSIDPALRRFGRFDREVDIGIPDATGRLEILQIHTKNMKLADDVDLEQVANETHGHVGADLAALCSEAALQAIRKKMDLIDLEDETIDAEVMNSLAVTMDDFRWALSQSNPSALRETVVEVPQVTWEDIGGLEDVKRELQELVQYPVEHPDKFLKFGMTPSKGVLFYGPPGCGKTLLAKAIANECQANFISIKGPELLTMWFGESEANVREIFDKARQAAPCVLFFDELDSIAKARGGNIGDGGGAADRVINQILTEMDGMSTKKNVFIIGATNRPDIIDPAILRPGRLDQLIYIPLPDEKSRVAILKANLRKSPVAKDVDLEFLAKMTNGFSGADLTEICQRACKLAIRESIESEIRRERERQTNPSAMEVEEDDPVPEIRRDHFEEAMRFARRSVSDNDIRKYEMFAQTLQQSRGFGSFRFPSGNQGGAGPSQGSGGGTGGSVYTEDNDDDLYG
NF-kB expr up: NF-kB expression increase, human neuronal cells; AID 1239; fold change at 12.5 µM; NF-kB reporter expression; active compounds read high; actives 1.6% (n = 190,000); in the data active means fold change above about 3.3
STAT1 act: STAT1 signaling activation | NIH 3T3 STAT1-luciferase reporter, IFN-gamma, luminescence; 100% = IFN-gamma alone, no compound | activation (% of control), % at 5.5 µM | actives 2.6% (n = 200,000) | AID 932;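 active means activation above the screen-wide mean activation plus 3 SD, cut at about 130% in these data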;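 further: raw ratio to IFN-gamma control signal so 100% means no change and 0% no light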
Numbers without * were called inactive.

How did CCC1(c2ccccc2)NC(=O)N(CC(=O)Nc2ccc3c(c2)OCO3)C1=O (centres undefined) do in these assays?
Mdm2 ligase inh: -11.7; Wee1 degr inh: -2.5; APP 5'UTR act: -3.7; p97 ATPase inh: 4.0; NF-kB expr up: 0.94; STAT1 act: 103.6

How did Nc1[nH]nc2ncc3cc4ccccc4nc3c12 do in these assays?
Mdm2 ligase inh: 0.1; Wee1 degr inh: -2.4; APP 5'UTR act: -5.7; p97 ATPase inh: 8.3; NF-kB expr up: 0.42; STAT1 act: 138.8*

How did O=C(c1cccc(Oc2ccccc2)c1)N1CCN(c2ccccn2)CC1 do in these assays?
Mdm2 ligase inh: -8.0; Wee1 degr inh: -2.0; APP 5'UTR act: -23.1; p97 ATPase inh: -0.5; NF-kB expr up: 1.02; STAT1 act: 98.5

Results for NC1=NC(=O)C(CC(=O)Nc2ccc3c(c2)OCO3)S1 (centres undefined) ?
Mdm2 ligase inh: 1.8; Wee1 degr inh: -0.1; APP 5'UTR act: -9.5; p97 ATPase inh: 3.1; NF-kB expr up: 1.08; STAT1 act: 102.4

How did CC(=O)NCc1ccc(C(=O)CCl)cc1 do in these assays?
Mdm2 ligase inh: -8.7; Wee1 degr inh: -1.5; APP 5'UTR act: -1.0; p97 ATPase inh: 2.3; NF-kB expr up: 1.17; STAT1 act: 93.0

How did Cn1c(SCC(=O)Nc2cccc(S(=O)(=O)NC3=NCCCCC3)c2)nnc1-c1ccccc1 do in these assays?
Mdm2 ligase inh: -4.4; Wee1 degr inh: -0.9; APP 5'UTR act: 12.2; p97 ATPase inh: 6.0; NF-kB expr up: 1.23; STAT1 act: 107.5

How did O=C(Nc1ccc(N2CCCC2)c(Cl)c1)c1cccs1 do in these assays?
Mdm2 ligase inh: -29.0; Wee1 degr inh: -2.7; APP 5'UTR act: 234.6*; p97 ATPase inh: 4.0; NF-kB expr up: 7.43*; STAT1 act: 142.1*

Results for NC(=O)c1c(NC(=O)c2ccco2)sc2c1CCC2 ?
Mdm2 ligase inh: -15.4; Wee1 degr inh: 3.5; APP 5'UTR act: 29.2; p97 ATPase inh: 1.5; NF-kB expr up: 3.2; STAT1 act: 149.6*

How did Clc1ccc(OCc2nc3ccccc3[nH]2)cc1 do in these assays?
Mdm2 ligase inh: -17.0; Wee1 degr inh: 7.7; APP 5'UTR act: 184.3*; p97 ATPase inh: 1.1; STAT1 act: 144.0*

How did CC(=O)Nc1ccc2nc3c(=O)n(C)c(=O)n(C)c3nc2c1 do in these assays?
Mdm2 ligase inh: -11.9; Wee1 degr inh: -0.1; p97 ATPase inh: 5.8

What do the screens show for `Cc1ccccc1Nc1ncnc(N)n1`?
Mdm2 ligase inh: -8.8; Wee1 degr inh: 4.0; APP 5'UTR act: -4.0; p97 ATPase inh: 4.2; NF-kB expr up: 0.92; STAT1 act: 98.4

How did CC(=O)c1ccc(NC(=O)C(C)OC(=O)COc2ccc(C#N)cc2)cc1 (centres undefined) do in these assays?
Mdm2 ligase inh: -9.2; Wee1 degr inh: 3.6; APP 5'UTR act: 0.7; p97 ATPase inh: -0.7; NF-kB expr up: 1.03; STAT1 act: 100.4

What do the screens show for `C=C(C)C1CC=C(C)/C(=N/NC(=O)c2ccccc2[N+](=O)[O-])C1` (centres undefined)?
Mdm2 ligase inh: -2.5; Wee1 degr inh: -3.1; APP 5'UTR act: 14.2; p97 ATPase inh: -3.2; NF-kB expr up: 1.11; STAT1 act: 87.2

What do the screens show for `CCc1nnc(NC(=O)COc2ccccc2[N+](=O)[O-])s1`?
Mdm2 ligase inh: -14.9; Wee1 degr inh: -0.5; p97 ATPase inh: 1.4

Results for Cc1ccc(C(=O)Oc2cccc(-n3cnnn3)c2)cc1 ?
Mdm2 ligase inh: -8.0; Wee1 degr inh: -1.6; APP 5'UTR act: 117.8; p97 ATPase inh: 0.4; NF-kB expr up: 2.27; STAT1 act: 135.3*

How did O=C(Nc1ccccc1)c1cc2ccccc2c(=O)s1 do in these assays?
Mdm2 ligase inh: -8.1; Wee1 degr inh: 0.1; APP 5'UTR act: 60.6; p97 ATPase inh: 6.1; NF-kB expr up: 1.34; STAT1 act: 145.9*

How did COc1ccc(N2C(=O)C(CC(=O)Nc3ccccc3)N(Cc3ccccn3)C2=S)cc1 (centres undefined) do in these assays?
Mdm2 ligase inh: -2.4; Wee1 degr inh: 9.1*; APP 5'UTR act: 3.1; p97 ATPase inh: -3.2; NF-kB expr up: 1.1; STAT1 act: 112.9

What do the screens show for `CC(=O)N(C)Cc1ccc(C(=O)CCl)cc1`?
Mdm2 ligase inh: -24.9; Wee1 degr inh: 0.5; APP 5'UTR act: -2.5; p97 ATPase inh: 4.0; NF-kB expr up: 3.79*; STAT1 act: 89.5

How did COc1ccccc1NC(=O)COC(=O)c1ccccc1OCC(=O)Nc1ccc(SC(F)F)cc1 do in these assays?
Mdm2 ligase inh: -16.5; Wee1 degr inh: -0.5; APP 5'UTR act: 18.1; p97 ATPase inh: 4.2; NF-kB expr up: 1.17; STAT1 act: 94.8

Results for Cc1cc(C)c(NC(=O)c2sc3nc(C)[nH]c(=O)c3c2C)c(C)c1 ?
Mdm2 ligase inh: 1.8; Wee1 degr inh: 0.9; APP 5'UTR act: 15.8; p97 ATPase inh: 1.8; NF-kB expr up: 1.2; STAT1 act: 105.3

How did CCOc1ccc(C(=O)Nc2cccc(C)n2)cc1 do in these assays?
Mdm2 ligase inh: -14.6; Wee1 degr inh: 1.1; APP 5'UTR act: 143.7*; p97 ATPase inh: -8.7; NF-kB expr up: 4.57*; STAT1 act: 112.3

Results for CNC(=S)N/N=C(\C)c1ccc(N2CCOCC2)cc1 ?
Mdm2 ligase inh: -17.1; Wee1 degr inh: -0.5; APP 5'UTR act: 31.2; p97 ATPase inh: 0.1; NF-kB expr up: 6.32*; STAT1 act: 97.7

How did COc1ccc(-c2noc(CSc3nc4ccccc4c(=O)n3-c3ccc(C)cc3)n2)cc1 do in these assays?
Mdm2 ligase inh: -6.8; Wee1 degr inh: -1.5; APP 5'UTR act: -0.1; p97 ATPase inh: 3.1; NF-kB expr up: 1.45; STAT1 act: 97.6

Results for CCCc1ccc(C(=O)/C=C/N(C)C)cc1 ?
Mdm2 ligase inh: -29.3; Wee1 degr inh: -1.4; APP 5'UTR act: 91.5; p97 ATPase inh: 2.0; NF-kB expr up: 2.14; STAT1 act: 126.2

Results for Cc1ccc(NC(=O)Nc2ccno2)cc1 ?
Mdm2 ligase inh: -5.5; Wee1 degr inh: 1.3; p97 ATPase inh: 2.7

How did O=C(COC(=O)CNC(=O)c1ccccc1)Nc1nc(-c2ccccc2)cs1 do in these assays?
Mdm2 ligase inh: -1.4; Wee1 degr inh: -0.6; APP 5'UTR act: 3.4; p97 ATPase inh: 2.5; NF-kB expr up: 1.9; STAT1 act: 115.0

Results for CC(=O)c1cccc(NC2c3ccccc3C(=O)N2Cc2ccc3c(c2)OCO3)c1 (centres undefined) ?
Mdm2 ligase inh: -8.0; Wee1 degr inh: 9.1*; APP 5'UTR act: -15.1; p97 ATPase inh: -0.9; NF-kB expr up: 0.8; STAT1 act: 97.7

Results for COc1ccc2cc(C3C(C#N)=C(N)OC(C)=C3C(C)=O)c(Cl)nc2c1 (centres undefined) ?
Mdm2 ligase inh: -15.2; Wee1 degr inh: 9.0*; APP 5'UTR act: 15.8; p97 ATPase inh: -2.0; NF-kB expr up: 1.05; STAT1 act: 94.8

Results for N/C(=N\OC(=O)c1ccccc1Cl)c1ccccn1 ?
Mdm2 ligase inh: -98.3; Wee1 degr inh: 1.1; APP 5'UTR act: 123.3; p97 ATPase inh: -37.5; NF-kB expr up: 0.88; STAT1 act: 31.0

Results for Cc1cccc(/C=N/Nc2ccc3ccccc3n2)c1 ?
Mdm2 ligase inh: -93.2; Wee1 degr inh: 4.0; APP 5'UTR act: 55.9; p97 ATPase inh: 4.3; NF-kB expr up: 0.5; STAT1 act: 15.4
